Published values gathered from unrelated publications.
Compare with care: the assays were run in different laboratories.
Cell line: A549
Observed: cell growth or viability
Technique: CCK-8

CC(C)(C)[C@H](N)C(=O)Nc1ccccc1/N=c1\cc(-c2ccc3c(c2)OCCO3)oc2cc(F)ccc12  inhibition (1 µM): -4.38%
C#CCn1cnc2ccc(-c3ccc(NC(=O)CCCC)nc3)cc2c1=O  IC50 (72 h): > 10 µM
COc1ccc(NC(=O)Nc2cccc(-c3cn(Cc4ccccc4C)nn3)c2)cc1  viability (20 µM, 72 h): 137%
CCCCC(=O)Nc1ccc(-c2ccc3ncn(CCC)c(=O)c3c2)cc1F  IC50 (72 h): > 10 µM
Nc1ccccc1/N=c1\cc(-c2ccc3c(c2)OCO3)oc2ccccc12  inhibition (1 µM): 11.1%
CCCCC(=O)Nc1ccc(-c2ccc3ncn(CC)c(=O)c3c2)cn1  IC50 (72 h): 0.92 µM
COc1ccc(NC(=O)Nc2ccc(-c3cn(Cc4ccc(Br)cc4)nn3)cc2)cc1  viability (50 µM, 72 h): 101%
O=C(Nc1ccccc1/N=c1\cc(-c2ccc3c(c2)OCO3)oc2ccccc12)N1CCNCC1  inhibition (1 µM): -6.54%
O=C(Nc1ccc(Cl)cc1)Nc1cccc(-c2cn(Cc3ccc(Cl)cc3)nn2)c1  viability (20 µM, 72 h): 121%
Cc1ccccc1Cn1cc(-c2cccc(NC(=O)Nc3ccc(F)cc3)c2)nn1  viability (20 µM, 72 h): 114%
NCC(=O)Nc1ccccc1/N=c1\cc(-c2ccc3c(c2)OCCO3)oc2cc(F)ccc12  inhibition (1 µM): -1.67%
O=C(Nc1ccc(-c2cn(Cc3ccc(Cl)cc3)nn2)cc1)Nc1ccccc1Br  viability (20 µM, 72 h): 102%
